{
  "source": "paper PMC6007853",
  "about": "(Biochemistry, 2018)",
  "key": {"Kv1.4": {"biological_target": "Kv1.4 (Homo sapiens, UniProt P22459)", "sequence (P22459 whole entry)": "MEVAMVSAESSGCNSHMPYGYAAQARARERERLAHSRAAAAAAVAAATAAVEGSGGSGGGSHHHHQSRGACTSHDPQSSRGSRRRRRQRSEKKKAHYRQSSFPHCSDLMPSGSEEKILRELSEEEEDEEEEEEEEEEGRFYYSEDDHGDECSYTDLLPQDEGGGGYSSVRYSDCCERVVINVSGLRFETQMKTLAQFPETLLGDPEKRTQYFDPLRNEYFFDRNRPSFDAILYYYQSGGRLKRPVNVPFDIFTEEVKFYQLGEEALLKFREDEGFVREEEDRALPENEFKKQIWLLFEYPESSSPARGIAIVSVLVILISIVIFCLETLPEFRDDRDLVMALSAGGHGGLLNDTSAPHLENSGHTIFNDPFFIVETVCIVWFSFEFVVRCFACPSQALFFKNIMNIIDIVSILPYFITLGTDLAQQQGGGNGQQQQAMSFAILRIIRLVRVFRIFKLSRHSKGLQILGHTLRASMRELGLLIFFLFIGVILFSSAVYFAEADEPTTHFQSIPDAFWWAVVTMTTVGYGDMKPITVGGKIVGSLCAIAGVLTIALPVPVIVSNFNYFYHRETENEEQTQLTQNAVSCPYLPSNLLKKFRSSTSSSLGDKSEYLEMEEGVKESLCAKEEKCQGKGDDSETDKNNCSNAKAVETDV", "format": "cell-based", "conditions": "for τact / τinact: voltage step from −100 mV to 0 mV, double exponential fit; for Kv1.4 / Kv channel inhibition (in words): highest concentrations tested", "method_in_brief": "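Kv1.4 expressed under tetracycline induction in a CHO-K1 line and recorded by automated whole-cell voltage clamp. Voltage steps went from −100 mV to 0 mV. A double exponential was fitted to current rise and decay to obtain τact and τinact. Kd values were fitted from these, n = 9, SEM. IC50 came from the best fit of peak-current inhibition ± standard deviation of the parameter fit.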"}, "[1]": {"tested_on": "Gramicidin A (gA) channel", "assay": "Gramicidin A based fluorescence quench assay", "format": "biochemical", "conditions": "highest concentration tested", "method_in_brief": "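ANTS was loaded into large unilamellar vesicles containing gramicidin A, and Tl+ was added to the suspension. Intravesicular ANTS quenching was followed over time, with nine individual repeats per trace. The initial quench rate gave the Tl+ influx rate. gA2 is the compound concentration that doubles that rate. Where gA2 was not obtained, the highest concentration tested is given.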"}},
  "note": "“Also recorded” adds a separate entry of the source. Read-outs that look alike come from different tables or passages of the source.",
  "data": [
    {"smiles": "NCCc1c(SSc2[nH]c3cc(Br)ccc3c2CCN)[nH]c2cc(Br)ccc12", "note": "[1a, 6-bromo-2-mercaptotryptamine dimer]", "values": [
      {"measurement": "τact", "setting": "Kv1.4; 1.5 μM BrMT", "result": "2.54 ± 0.02"},
      {"measurement": "τinact", "setting": "Kv1.4; 1.5 μM BrMT", "result": "136.6 ± 0.6"},
      {"measurement": "τact", "setting": "Kv1.4; 3 μM BrMT", "result": "3.17 ± 0.03"},
      {"measurement": "τinact", "setting": "Kv1.4; 3 μM BrMT", "result": "181 ± 2"},
      {"measurement": "τact", "setting": "Kv1.4; 6 μM BrMT", "result": "4.2 ± 0.4"},
      {"measurement": "τinact", "setting": "Kv1.4; 6 μM BrMT", "result": "300 ± 20"},
      {"measurement": "Kv1.4 / Kv channel inhibition (in words)", "setting": "Kv1.4", "result": "strongly inhibit"}
    ]},
    {"smiles": "NCCc1c(SSc2[nH]c3ccc(Br)cc3c2CCN)[nH]c2ccc(Br)cc12", "note": "[compound 8]", "values": [
      {"measurement": "Kv1.4 / Kv channel inhibition (in words)", "setting": "Kv1.4", "result": "strongly inhibit"},
      {"measurement": "gA assay activity / bilayer perturbation (in words)", "setting": "[1]", "result": "complete inactivity; also recorded: does not perturb bilayers"}
    ]},
    {"smiles": "NCCc1c(COCc2[nH]c3cc(Br)ccc3c2CCN)[nH]c2cc(Br)ccc12", "note": "[compound 14]", "values": [
      {"measurement": "Kv1.4 / Kv channel inhibition (in words)", "setting": "Kv1.4", "result": "strongly inhibit"},
      {"measurement": "IC50", "setting": "Kv1.4; read-out: IC50 (potency against Kv1.4)", "result": 2700, "unit": "nM"}
    ]},
    {"smiles": "Cc1ccc2c(CCN)c(SSc3[nH]c4cc(C)ccc4c3CCN)[nH]c2c1", "note": "[compound 7]", "values": [
      {"measurement": "Kv1.4 / Kv channel inhibition (in words)", "setting": "Kv1.4", "result": "strongly inhibit"}
    ]}
  ]
}
